Results taken from PMC3658146 (Clinical cancer research : an official journal of the …, 2013).
Where “and” joins values, the source holds several entries; their conditions need not be identical. Identical values can stand only once. Like-named read-outs stand apart in the source and are kept apart here.

How the values were obtained:
[1] = system: dihydropyrimidine dehydrogenase; details: stated without reference; cited from earlier work
[2] = Urinary recovery of IPdR and metabolites after a single oral dose of IPdR; type: in vivo, human (patients with advanced malignancies); details: patients receiving 2400 mg of IPdR
Outline: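 Urine was collected pre-dose and then at each void over 24 h, with volumes recorded and aliquots stored at −80°C. Samples underwent liquid–liquid extraction and LC–MS/MS for IPdR, IdUrd, IP and IUra, with BrdUrd and BrUra as internal standards. Calibration covered 0.1–50 μM in patient pre-dose urine. Samples above 50 μM were diluted 1:10 and reanalyzed. The quantitation limit was 0.1 μM for IPdR and IdUrd and 0.25 μM for IP and IUra.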

[3] = Plasma pharmacokinetics after a single oral dose of IPdR; type: in vivo, human (patients with advanced malignancies)
Outline: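 Patients received a single oral dose of 150, 300, 600, 1200 or 2400 mg, with one patient per level and 6 at 2400 mg. Blood was drawn pre-dose and at 5, 15, 30 min and 1, 2, 4, 10, 24 h, and plasma was kept at −80°C. After solvent deproteinization, IPdR, IdUrd, IP and IUra were measured by C18 LC–MS/MS. BrdUrd and BrUra served as internal standards, with calibration at 0.1–50 μM in control plasma.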

[4] = system: anaplastic astrocytoma; details: patients with anaplastic astrocytoma, radiation combined with IdUrd; cited from earlier work
[5] = system: tumor; details: c.i.v. IdUrd; cited from earlier work
[6] = system: ovarian cancer; details: patients with ovarian cancer, intraperitoneal IdUrd; cited from earlier work
[7] = clinical, reason for c.i.v. infusion; cited from earlier work
[8] = athymic mice, ≤ 1500 mg/kg/day for 6 to 14 days; cited from earlier work
[9] = Safety assessment for 14 days after a single oral dose of IPdR; type: in vivo, human (patients with advanced malignancies); details: single oral dose 150-2400 mg, 10 patients, 14 days follow-up
Outline: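 After a single oral dose on day 1 (150–2400 mg), patients were followed for 14 days. Complete blood counts with differential and serum chemistries were done at baseline, day 2 and day 14, with grading by CTCAE v4.0. Significant toxicity was defined as a drug-related event within 14 days at grade ≥2 non-hematologic (excluding correctable electrolytes), grade ≥2 thrombocytopenia, or grade ≥3 anemia/leucopenia/neutropenia. Each next patient enrolled only after the prior one completed 2 weeks.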

[10] = mice, oral IPdR, sustained for at least 6 hours; cited from earlier work
[11] = rats, oral IPdR, sustained for at least 6 hours; cited from earlier work
[12] = rats, for 28 days; cited from earlier work

O=c1[nH]cc(I)c(=O)[nH]1 [IUra, 5-iodouracil]
effect on the enzyme dihydropyrimidine dehydrogenase [1]: inhibits
detection in urine samples [2]: detectable
share of the metabolites measured in urine ([2]; 24 hours): 90 ± 13%
concentration at 10 hours ([3]; human, plasma, oral, 2400 mg): ~100 µM
AUC ([3]; human, plasma, po, 150 mg): 1 µM·h
Cmax ([3]; human, plasma, po, 150 mg): 0.2 µM
AUC ([3]; human, plasma, po, 300 mg): 4.5 µM·h
Cmax ([3]; human, plasma, po, 300 mg): 0.8 µM
AUC ([3]; human, plasma, po, 600 mg): 17.2 µM·h
Cmax ([3]; human, plasma, po, 600 mg): 4.5 µM
AUC ([3]; human, plasma, po, 1200 mg): 103 µM·h
Cmax ([3]; human, plasma, po, 1200 mg): 34.2 µM
AUC ([3]; human, plasma, po, 2400 mg): 1060 µM·h
Cmax ([3]; human, plasma, po, 2400 mg): 133 µM
time of peak IUra plasma level post IPdR administration ([3]; single oral IPdR 2400 mg): 3.3 ± 1.0 hours and 3.3 (± 1.0) hours

O=c1[nH]c(=O)n([C@H]2C[C@H](O)[C@@H](CO)O2)cc1I [IdUrd, 5-iodo-2′-deoxyuridine, reference compound]
detection in urine samples [2]: detectable
median survival [4]: 3.2 years
patients surviving at 5 years [4]: 33%
patients with tumor shrinkage [5]: 6 out of 11
effect on ascites [6]: disappearance of ascites
half-life [7]: in the order of minutes
AUC ([3]; human, plasma, po, 150 mg): 1.7 µM·h
Cmax ([3]; human, plasma, po, 150 mg): 0.8 µM
AUC ([3]; human, plasma, po, 300 mg): 0.3 µM·h
Cmax ([3]; human, plasma, po, 300 mg): 0.3 µM
AUC ([3]; human, plasma, po, 600 mg): 3.2 µM·h
Cmax ([3]; human, plasma, po, 600 mg): 1.8 µM
AUC ([3]; human, plasma, po, 1200 mg): 4.7 µM·h
Cmax ([3]; human, plasma, po, 1200 mg): 2.1 µM
AUC ([3]; human, plasma, po, 2400 mg): 12.2 µM·h
Cmax ([3]; human, plasma, po, 2400 mg): 4 µM
half-life ([3]; human, plasma, po, 2400 mg): 1.5 h
time of peak IdUrd plasma level after IPdR administration ([3]; single oral IPdR 2400 mg, 6 patients, mean ± SD): 1.67 ± 1.21 h

O=c1ncc(I)c[nH]1 [IP, 5-iodo-2-pyrimidinone]
detection in urine samples [2]: detectable

O=c1ncc(I)cn1[C@H]1C[C@H](O)[C@@H](CO)O1 [IPdR, 5-iodo-2-pyrimidinone-2′-deoxyribose]
toxicities after daily oral doses [8]: no significant toxicities
dose recovered in urine over 24 hours ([2]; IPdR and metabolites): Twelve
detection in urine samples [2]: detectable
drug-related adverse events [9]: no drug-related adverse events
plasma concentrations of IPdR [10]: > 100 µM
plasma concentrations of IPdR [11]: > 100 µM
tolerable dose for repeat dose studies [12]: 2000 mg/kg/day
IPdR AUC ([3]; plasma, single oral IPdR 150 mg, one patient): 3.4 μM-hr
IPdR AUC ([3]; plasma, single oral IPdR 600 mg, one patient): 8.3 μM-hr
IPdR AUC ([3]; plasma, single oral IPdR 1200 mg, one patient): 0.7 μM-hr
IPdR AUC ([3]; plasma, single oral IPdR 2400 mg, mean of 6 patients): 15.6 μM-hr
Cmax ([3]; read-out: IPdR Cmax, plasma, single oral IPdR 150 mg, one patient): 0.6 µM
Cmax ([3]; read-out: IPdR Cmax, plasma, single oral IPdR 600 mg, one patient): 0.93 µM
Cmax ([3]; read-out: IPdR Cmax, plasma, single oral IPdR 1200 mg, one patient): 0.95 µM
Cmax ([3]; read-out: IPdR Cmax, plasma, single oral IPdR 2400 mg, mean of 6 patients): 4.3 µM
